# Source: ChEMBL document CHEMBL4184148 (Bioorg Med Chem Lett, 2017)
# What was measured:
# [1] = system: Tyrosine-protein kinase ABL1 (Homo sapiens), P00519 [Q252H]; assay: Binding affinity to human phosphorylated ABL1 Q252H mutant expressed in HEK293 cells at 1 uM by Kinomescan method relative to control; type: cell-based
# [2] = molecular target: Bone morphogenetic protein receptor type-1B (Homo sapiens) (UniProt O00238); assay: Binding affinity to wild-type human partial length BMPR1B (D178 to L502 residues) expressed in HEK293 cells at 1 uM by Kinomescan method relative to control; type: cell-based
# Sequence of Bone morphogenetic protein receptor type-1B (Homo sapiens) (O00238 whole entry, the tested form may be a part): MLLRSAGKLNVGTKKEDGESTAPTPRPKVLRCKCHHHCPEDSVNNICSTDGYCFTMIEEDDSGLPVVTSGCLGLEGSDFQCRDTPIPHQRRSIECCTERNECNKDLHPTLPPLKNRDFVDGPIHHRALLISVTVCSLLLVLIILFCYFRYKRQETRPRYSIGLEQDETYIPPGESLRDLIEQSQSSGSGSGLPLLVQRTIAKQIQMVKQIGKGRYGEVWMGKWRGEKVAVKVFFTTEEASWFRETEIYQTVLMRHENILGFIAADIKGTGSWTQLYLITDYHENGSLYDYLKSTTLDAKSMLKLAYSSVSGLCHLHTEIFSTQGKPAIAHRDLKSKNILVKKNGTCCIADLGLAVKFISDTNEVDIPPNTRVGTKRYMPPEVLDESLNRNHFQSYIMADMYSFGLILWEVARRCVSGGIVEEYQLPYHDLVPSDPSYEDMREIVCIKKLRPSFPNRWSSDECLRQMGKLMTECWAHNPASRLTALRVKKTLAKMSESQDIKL
# [3] = molecular target: Serine/threonine-protein kinase B-raf (Homo sapiens) (UniProt P15056); assay: Binding affinity to wild-type human partial length BRAF (S429 to E741 residues) expressed in HEK293 cells at 1 uM by Kinomescan method relative to control; type: cell-based
# [4] = molecular target: Protein-tyrosine kinase 6 (Homo sapiens) (UniProt Q13882); assay: Binding affinity to wild-type human partial length BRK (L166 to T451 residues) expressed in Escherichia coli BL21 at 1 uM by Kinomescan method relative to control
# Sequence of Protein-tyrosine kinase 6 (Homo sapiens) (Q13882 whole entry, looked up, the tested form may be a part): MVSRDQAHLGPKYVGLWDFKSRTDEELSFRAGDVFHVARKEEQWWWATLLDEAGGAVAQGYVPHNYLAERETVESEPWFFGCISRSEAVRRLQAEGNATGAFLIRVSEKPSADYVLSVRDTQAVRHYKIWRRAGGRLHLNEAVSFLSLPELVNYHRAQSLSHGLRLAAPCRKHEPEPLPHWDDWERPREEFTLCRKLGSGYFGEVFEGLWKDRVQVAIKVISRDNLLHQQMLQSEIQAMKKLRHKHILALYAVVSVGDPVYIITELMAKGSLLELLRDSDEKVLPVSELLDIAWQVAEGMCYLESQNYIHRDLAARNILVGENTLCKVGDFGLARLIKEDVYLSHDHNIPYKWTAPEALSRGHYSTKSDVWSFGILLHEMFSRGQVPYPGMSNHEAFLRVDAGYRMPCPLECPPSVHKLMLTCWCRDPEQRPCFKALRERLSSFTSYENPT
# [5] = molecular target: Ephrin type-A receptor 6 (Homo sapiens) (UniProt Q9UF33); assay: Binding affinity to wild-type human partial length EPHA6 (Y700 to E1046 residues) expressed in Escherichia coli BL21 at 1 uM by Kinomescan method relative to control
# [6] = molecular target: Ephrin type-B receptor 4 (Homo sapiens) (UniProt P54760); assay: Binding affinity to wild-type human partial length EPHB4 (H585 to G892 residues) expressed in Escherichia coli BL21 at 1 uM by Kinomescan method relative to control
# [7] = molecular target: Receptor-type tyrosine-protein kinase FLT3 (Homo sapiens) (UniProt P36888); assay: Binding affinity to wild-type human partial length FLT3 (V592 to Y969 residues) expressed in Escherichia coli BL21 at 1 uM by Kinomescan method relative to control
# [8] = molecular target: Tyrosine-protein kinase FRK (Homo sapiens) (UniProt P42685); assay: Binding affinity to wild-type human partial length FRK (A215 to F503 residues) expressed in Escherichia coli BL21 at 1 uM by Kinomescan method relative to control
# [9] = system: Mast/stem cell growth factor receptor Kit (Homo sapiens), P10721 [V559D,V654A]; assay: Binding affinity to human partial length KIT V559D/V654A double mutant (Y545 to D952 residues) expressed in Escherichia coli BL21 at 1 uM by Kinomescan method relative to control
# Sequence of Mast/stem cell growth factor receptor Kit (Homo sapiens), P10721 [V559D,V654A] (P10721 whole entry V559D/V654A, the tested form may be a part): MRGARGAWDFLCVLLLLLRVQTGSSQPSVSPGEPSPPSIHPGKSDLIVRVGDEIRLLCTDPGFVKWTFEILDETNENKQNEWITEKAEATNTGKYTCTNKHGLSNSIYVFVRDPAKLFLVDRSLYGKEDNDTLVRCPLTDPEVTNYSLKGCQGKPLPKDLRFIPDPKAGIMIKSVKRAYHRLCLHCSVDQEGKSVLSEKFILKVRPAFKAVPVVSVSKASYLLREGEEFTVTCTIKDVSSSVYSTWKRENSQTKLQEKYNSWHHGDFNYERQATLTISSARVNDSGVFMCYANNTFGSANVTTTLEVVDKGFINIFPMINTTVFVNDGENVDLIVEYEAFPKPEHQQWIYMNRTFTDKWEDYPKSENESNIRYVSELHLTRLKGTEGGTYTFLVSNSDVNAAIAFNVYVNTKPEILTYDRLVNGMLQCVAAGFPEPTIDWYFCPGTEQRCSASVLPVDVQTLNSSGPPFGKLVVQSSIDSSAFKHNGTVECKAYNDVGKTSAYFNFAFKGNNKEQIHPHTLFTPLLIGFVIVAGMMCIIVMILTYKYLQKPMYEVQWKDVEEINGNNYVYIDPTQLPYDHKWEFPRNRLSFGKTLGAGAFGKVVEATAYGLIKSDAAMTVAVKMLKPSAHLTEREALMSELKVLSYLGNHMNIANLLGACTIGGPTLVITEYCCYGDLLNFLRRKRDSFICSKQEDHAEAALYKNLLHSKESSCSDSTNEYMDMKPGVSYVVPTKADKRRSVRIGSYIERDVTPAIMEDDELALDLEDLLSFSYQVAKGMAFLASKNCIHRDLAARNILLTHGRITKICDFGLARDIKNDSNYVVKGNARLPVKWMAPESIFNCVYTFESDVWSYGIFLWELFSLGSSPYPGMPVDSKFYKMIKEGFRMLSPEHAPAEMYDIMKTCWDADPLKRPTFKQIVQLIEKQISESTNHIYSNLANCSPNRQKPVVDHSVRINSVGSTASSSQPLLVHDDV
# [10] = system: Mast/stem cell growth factor receptor Kit (Homo sapiens), P10721 [V559D]; assay: Binding affinity to human partial length KIT V559D mutant (Y545 to D952 residues) expressed in Escherichia coli BL21 at 1 uM by Kinomescan method relative to control
# Sequence of Mast/stem cell growth factor receptor Kit (Homo sapiens), P10721 [V559D] (P10721 whole entry V559D, the tested form may be a part): as the sequence (P10721 whole entry V559D/V654A, the tested form may be a part) above, with A654V counted along it
# [11] = molecular target: Leucine-rich repeat serine/threonine-protein kinase 2 (Homo sapiens, UniProt Q5S007); assay: Binding affinity to wild-type human partial length LRRK2 (H970 to E2527 residues) expressed in HEK293 cells at 1 uM by Kinomescan method relative to control; type: cell-based
# [12] = molecular target: Phosphatidylinositol 4,5-bisphosphate 3-kinase catalytic subunit alpha isoform (Homo sapiens) (UniProt P42336); assay: Binding affinity to wild-type human partial length PIK3CA (R108 to N1068 residues) expressed in HEK293 cells at 1 uM by Kinomescan method relative to control; type: cell-based
# Sequence of Phosphatidylinositol 4,5-bisphosphate 3-kinase catalytic subunit alpha isoform (Homo sapiens) (P42336 whole entry, the tested form may be a part, canonical isoform): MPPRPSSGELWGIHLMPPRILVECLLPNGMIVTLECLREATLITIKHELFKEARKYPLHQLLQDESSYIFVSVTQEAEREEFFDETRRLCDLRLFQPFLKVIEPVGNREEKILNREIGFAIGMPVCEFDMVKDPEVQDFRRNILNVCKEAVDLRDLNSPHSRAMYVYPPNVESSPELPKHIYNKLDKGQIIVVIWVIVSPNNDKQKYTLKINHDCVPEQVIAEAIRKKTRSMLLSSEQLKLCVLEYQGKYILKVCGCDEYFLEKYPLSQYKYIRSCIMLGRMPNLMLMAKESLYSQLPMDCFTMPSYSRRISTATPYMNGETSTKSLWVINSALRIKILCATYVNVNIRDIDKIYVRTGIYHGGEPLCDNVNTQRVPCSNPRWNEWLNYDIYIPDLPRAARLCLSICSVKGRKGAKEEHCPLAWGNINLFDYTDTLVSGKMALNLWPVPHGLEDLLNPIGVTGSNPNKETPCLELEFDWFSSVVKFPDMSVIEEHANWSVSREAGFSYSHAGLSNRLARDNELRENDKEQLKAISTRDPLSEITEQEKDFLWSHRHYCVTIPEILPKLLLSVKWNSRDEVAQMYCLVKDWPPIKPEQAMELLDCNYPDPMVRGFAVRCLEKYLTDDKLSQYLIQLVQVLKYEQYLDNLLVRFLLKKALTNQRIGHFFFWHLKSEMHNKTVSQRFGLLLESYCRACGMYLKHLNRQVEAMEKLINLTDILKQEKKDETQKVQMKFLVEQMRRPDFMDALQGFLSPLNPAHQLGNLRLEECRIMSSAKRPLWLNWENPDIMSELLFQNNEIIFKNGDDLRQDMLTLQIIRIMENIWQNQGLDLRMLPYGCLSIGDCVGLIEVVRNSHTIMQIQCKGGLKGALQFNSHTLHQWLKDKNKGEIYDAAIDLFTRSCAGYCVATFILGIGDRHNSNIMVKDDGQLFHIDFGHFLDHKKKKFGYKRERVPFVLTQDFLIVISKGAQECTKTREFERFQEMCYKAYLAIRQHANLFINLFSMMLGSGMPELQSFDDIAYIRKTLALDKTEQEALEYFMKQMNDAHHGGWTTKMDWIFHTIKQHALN
# [13] = molecular target: Phosphatidylinositol 4-kinase beta (Homo sapiens) (UniProt Q9UBF8); assay: Binding affinity to wild-type human full length PIK4CB (M1 to M828 residues) expressed in HEK293 cells at 1 uM by Kinomescan method relative to control; type: cell-based
# How it was run: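 Kinome-wide competition binding panel run by an outside provider, with each compound tested at a single concentration. Activity is read against the kinase panel.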
# [14] = molecular target: Serine/threonine-protein kinase N2 (Homo sapiens) (UniProt Q16513); assay: Binding affinity to wild-type human partial length PKN2 (E634 to C984 residues) expressed in Escherichia coli BL21 at 1 uM by Kinomescan method relative to control
# [15] = system: Proto-oncogene tyrosine-protein kinase receptor Ret (Homo sapiens), P07949 [M918T]; assay: Binding affinity to human partial length RET M918T mutant (E713 to D1014 residues) expressed in Escherichia coli BL21 at 1 uM by Kinomescan method relative to control
# [16] = molecular target: Ribosomal protein S6 kinase alpha-5 (Homo sapiens) (UniProt O75582); assay: Binding affinity to wild-type human partial length C-terminal RPS6KA5 kinase domain 2 (V390 to T718 residues) expressed in Escherichia coli BL21 at 1 uM by Kinomescan method relative to control
# [17] = molecular target: Ribosomal protein S6 kinase alpha-3 (Homo sapiens) (UniProt P51812); assay: Binding affinity to wild-type human partial length C-terminal RSK3 kinase domain 2 (V403 to K700 residues) expressed in Escherichia coli BL21 at 1 uM by Kinomescan method relative to control
# [18] = molecular target: Ribosomal protein S6 kinase beta-1 (Homo sapiens) (UniProt P23443); assay: Binding affinity to wild-type human partial length S6K1 (M1 to S421 residues) expressed in HEK293 cells at 1 uM by Kinomescan method relative to control; type: cell-based
# [19] = molecular target: Serine/threonine-protein kinase Sgk3 (Homo sapiens) (UniProt Q96BR1); assay: Binding affinity to wild-type human partial length SGK3 (M119 to L496 residues) expressed in HEK293 cells at 1 uM by Kinomescan method relative to control; type: cell-based
# [20] = molecular target: Proto-oncogene tyrosine-protein kinase Src (Homo sapiens) (UniProt P12931); assay: Binding affinity to wild-type human partial length SRC (L240 to L536 residues) expressed in Escherichia coli BL21 at 1 uM by Kinomescan method relative to control
# [21] = molecular target: Angiopoietin-1 receptor (Homo sapiens) (UniProt Q02763); assay: Binding affinity to wild-type human partial length TIE2 (N804 to T1112 residues) expressed in Escherichia coli BL21 at 1 uM by Kinomescan method relative to control
# Sequence of Angiopoietin-1 receptor (Homo sapiens) (Q02763 whole entry, the tested form may be a part): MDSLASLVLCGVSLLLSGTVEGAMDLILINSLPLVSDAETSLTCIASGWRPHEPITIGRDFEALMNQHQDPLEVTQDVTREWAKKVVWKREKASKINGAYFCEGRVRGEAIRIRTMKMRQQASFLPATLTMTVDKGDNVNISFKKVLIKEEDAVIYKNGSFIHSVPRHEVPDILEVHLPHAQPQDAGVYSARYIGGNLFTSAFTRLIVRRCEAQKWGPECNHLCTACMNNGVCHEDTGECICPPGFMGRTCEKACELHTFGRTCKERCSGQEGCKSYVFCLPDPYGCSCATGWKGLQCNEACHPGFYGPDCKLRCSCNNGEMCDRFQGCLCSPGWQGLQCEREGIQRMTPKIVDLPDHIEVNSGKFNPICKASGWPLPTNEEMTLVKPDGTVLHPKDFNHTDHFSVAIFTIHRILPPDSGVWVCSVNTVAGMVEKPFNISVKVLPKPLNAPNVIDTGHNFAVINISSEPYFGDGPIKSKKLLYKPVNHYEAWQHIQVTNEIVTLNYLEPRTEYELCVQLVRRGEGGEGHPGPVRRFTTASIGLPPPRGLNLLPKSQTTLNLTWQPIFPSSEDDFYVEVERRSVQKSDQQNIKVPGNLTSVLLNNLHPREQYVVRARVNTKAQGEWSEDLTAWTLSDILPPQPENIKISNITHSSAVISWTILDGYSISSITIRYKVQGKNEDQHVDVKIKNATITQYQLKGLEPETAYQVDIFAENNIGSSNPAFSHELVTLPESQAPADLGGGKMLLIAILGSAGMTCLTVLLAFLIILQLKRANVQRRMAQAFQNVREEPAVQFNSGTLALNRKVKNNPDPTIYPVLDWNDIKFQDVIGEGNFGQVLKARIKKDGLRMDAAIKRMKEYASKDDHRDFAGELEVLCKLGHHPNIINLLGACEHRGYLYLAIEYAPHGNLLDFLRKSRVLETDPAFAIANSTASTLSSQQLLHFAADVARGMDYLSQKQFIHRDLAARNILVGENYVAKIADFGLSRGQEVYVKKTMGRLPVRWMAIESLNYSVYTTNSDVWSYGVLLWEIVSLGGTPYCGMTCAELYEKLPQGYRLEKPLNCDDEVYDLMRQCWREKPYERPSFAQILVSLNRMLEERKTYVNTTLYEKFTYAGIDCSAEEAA
# [22] = molecular target: High affinity nerve growth factor receptor (Homo sapiens) (UniProt P04629); assay: Binding affinity to wild-type human partial length TRKA (G475 to G790 residues) expressed in HEK293 cells at 1 uM by Kinomescan method relative to control; type: cell-based
# [23] = molecular target: Non-receptor tyrosine-protein kinase TYK2 (Homo sapiens) (UniProt P29597); assay: Binding affinity to wild-type human partial length TYK2 JH2 pseudokinase domain (G556 to D888 residues) expressed in HEK293 cells at 1 uM by Kinomescan method relative to control; type: cell-based
# [24] = molecular target: Tyrosine-protein kinase Yes (Homo sapiens) (UniProt P07947); assay: Binding affinity to wild-type human partial length YES (T257 to L543 residues) expressed in Escherichia coli BL21 at 1 uM by Kinomescan method relative to control
# [25] = molecular target: Mitogen-activated protein kinase kinase kinase 20 (Homo sapiens) (UniProt Q9NYL2); assay: Binding affinity to wild-type human partial length ZAK (M1 to L331 residues) expressed in Escherichia coli BL21 at 1 uM by Kinomescan method relative to control
SMILES,Activity [1] [%],Activity [2] [%],Activity [3] [%],Activity [4] [%],Activity [5] [%],Activity [6] [%],Activity [7] [%],Activity [8] [%],Activity [9] [%],Activity [10] [%],Activity [11] [%],Activity [12] [%],Activity [13] [%],Activity [14] [%],Activity [15] [%],Activity [16] [%],Activity [17] [%],Activity [18] [%],Activity [19] [%],Activity [20] [%],further results
C=CC(=O)Nc1ccc(C(=O)Nc2ccc(Nc3ncc4c(n3)N(C)c3ccc(C)cc3C(=O)N4C)cc2)cc1,85,100,100,99,86,95,100,95,91,97,85,76,80,75,87,100,100,91,79,96,Activity [21]: 88%; Activity [22]: 79%; Activity [23]: 88%; Activity [24]: 90%; Activity [25]: 100%
CCC(=O)Nc1ccc(C(=O)Nc2ccc(Nc3ncc4c(n3)N(C)c3ccc(C)cc3C(=O)N4C)cc2)cc1,61,62,100,100,76,100,100,100,97,94,72,87,88,100,71,82,85,100,81,87,Activity [21]: 54%; Activity [22]: 78%; Activity [23]: 93%; Activity [24]: 83%; Activity [25]: 85%
